Measured values pooled from the literature.
Protocols differ between the studies behind these lines. ≈ marks a conversion by molar mass, not a printed value.
Organism: Pseudomonas aeruginosa

Structure (SMILES)	observed	technique	strain	concentration	time	quantity	result
Cc1[nH]c(C(=O)Nc2ccc(C(=O)NCc3n[nH]c(=O)o3)cc2N2CCNCC2)c(Cl)c1Cl.Cl	microbial growth	broth dilution	ATCC27853			MIC	> 32 µg/mL
COc1ccccc1C(=O)C#Cc1ccc(F)c(F)c1	microbial growth	absorbance		10 µM	24 h	activity vs control	86%
COc1cc(C=Nc2cccc(O)c2)ccc1O	microbial growth	disc diffusion		2000 µg/mL	24 h	inhibition zone	14.5 mm
O=C(C=Cc1ccc(O)c(O)c1)Oc1ccccc1	microbial growth	broth dilution	ATCC27853			MIC	8 µg/mL (≈ 31.2 µM)
Cc1[nH]c(C(=O)Nc2ccc(C(=O)NCC(=O)O)cc2N2CC[C@H](N)C2)c(Cl)c1Cl.Cl	microbial growth	broth dilution	ATCC27853			MIC	> 32 µg/mL
COc1cc(C=Nc2ccc([N+](=O)[O-])cc2)ccc1O	microbial growth	disc diffusion		2000 µg/mL	24 h	inhibition zone	14.2 mm
Cl.O=C(O)CNC(=O)c1ccc(NC(=O)c2cc(Br)c(Br)[nH]2)c(N2CCNCC2)c1	microbial growth	broth dilution	ATCC27853			MIC	> 32 µg/mL
COc1cc(C=Nc2ccc(Cl)cc2Cl)ccc1O	microbial growth	disc diffusion		2000 µg/mL	24 h	inhibition zone	14.4 mm
O=C(C=Cc1ccc(O)c(O)c1)OCc1ccccc1	microbial growth	broth dilution	ATCC27853			MIC	8 µg/mL (≈ 29.6 µM)
COc1cc(C#CC(=O)c2cccc(C)c2)ccc1O	microbial growth	absorbance		10 µM	24 h	activity vs control	98%
Cc1[nH]c(C(=O)Nc2ccc(C(=O)NCc3n[nH]c(=O)o3)cc2N2CCN(C(=O)OC(C)(C)C)CC2)c(Cl)c1Cl	microbial growth	broth dilution	ATCC27853			MIC	> 32 µg/mL
COc1cc(C=Nc2ccc(C)cc2Cl)ccc1O	microbial growth	disc diffusion		2000 µg/mL	24 h	inhibition zone	12.7 mm
Cc1[nH]c(C(=O)Nc2ccc(C(=O)NCC(=O)O)cc2N2CC[C@@H](NC(=O)OC(C)(C)C)C2)c(Cl)c1Cl	microbial growth	broth dilution	ATCC27853			MIC	> 32 µg/mL
COc1cccc(C(=O)C#Cc2ccc(O)c(OC)c2)c1	microbial growth	absorbance		10 µM	24 h	activity vs control	87%
COc1cc(Cc2cnc(N)nc2N)cc(OC)c1OC	microbial growth	broth dilution	ATCC27853			MIC	8 µg/mL (≈ 27.6 µM)
COc1cc(C#CC(=O)c2ccc(C(F)(F)F)cc2)ccc1O	microbial growth	absorbance		10 µM	24 h	activity vs control	102%
CC1(C)S[C@@H]2[C@H](NC(=O)[C@H](N)c3ccccc3)C(=O)N2[C@H]1C(=O)O	microbial growth	broth dilution	ATCC27853			MIC	8 µg/mL (≈ 22.9 µM)
CC(C)(O/N=C(\C(=O)N[C@@H]1C(=O)N2C(C(=O)[O-])=C(C[n+]3ccccc3)CS[C@H]12)c1csc(N)n1)C(=O)O	microbial growth	broth dilution	ATCC27853		20 h	MIC	1 µg/mL (≈ 1.83 µM)
CC(C)(C)OC(=O)N1CCN(c2cc(C(=O)NCC(=O)O)ccc2NC(=O)c2cc(Br)c(Br)[nH]2)CC1	microbial growth	broth dilution	ATCC27853			MIC	> 32 µg/mL
Cc1ccc(C(=O)C#Cc2ccc(F)c(F)c2)cc1	microbial growth	absorbance		100 µM	24 h	activity vs control	96%
CC(C)(C)OC(=O)N[C@@H]1CCN(c2cc(C(=O)NCC(=O)O)ccc2NC(=O)c2cc(Br)c(Br)[nH]2)C1	microbial growth	broth dilution	ATCC27853			MIC	> 32 µg/mL
OC(C#Cc1ccc(F)c(F)c1)c1ccccc1Cl (stereo not drawn)	microbial growth	absorbance		100 µM	24 h	activity vs control	97%
Cl.N[C@H]1CCN(c2cc(C(=O)NCC(=O)O)ccc2NC(=O)c2cc(Br)c(Br)[nH]2)C1	microbial growth	broth dilution	ATCC27853			MIC	> 32 µg/mL
COc1cc(C#CC(O)CC(C)C)ccc1O (stereo not drawn)	microbial growth	absorbance		100 µM	24 h	activity vs control	93%
CN[C@H](CC(C)C)C(=O)N[C@H]1C(=O)N[C@@H](CC(N)=O)C(=O)N[C@H]2C(=O)N[C@H]3C(=O)N[C@H](C(=O)N[C@H](C(=O)O)c4cc(O)cc(O)c4-c4cc3ccc4O)[C@H](O)c3ccc(c(Cl)c3)Oc3cc2cc(c3O[C@@H]2O[C@H](CO)[C@@H](O)[C@H](O)[C@H]2O[C@H]2C[C@](C)(N)[C@H](O)[C@H](C)O2)Oc2ccc(cc2Cl)[C@H]1O	microbial killing		ATCC47085			MBC	1000 µg/mL (≈ 690 µM)
O=C(C=Cc1ccc(O)c(O)c1)OCCc1ccccc1	microbial growth	broth dilution	ATCC27853			MIC	64 µg/mL (≈ 225 µM)
CCCC(=O)C#Cc1ccc(O)c(OC)c1	microbial growth	absorbance		100 µM	24 h	activity vs control	94%
